Values belong to the compound of their own block, whether it stands above or below them. Activity calls are given as the source filed them.
Experiments:
[1] = molecular target: T1, Sodium- and chloride-dependent GABA transporter 1 (Mus musculus, UniProt P31648); test: Inhibition of mouse GAT1 expressed in HEK293 cell line assessed as inhibition of [3H]GABA uptake measured after 35 mins by liquid scintillation method; type: cell-based
Summary of the method: (§1)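 Otherwise, the remaining uptake at 100 µM is reported as a percentage. Values without SEM come from a single triplicate experiment.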

[2] = molecular target: T2, GABA transporter 4 (Mus musculus, UniProt P31650); test: Inhibition of mouse GAT4 expressed in HEK293 cell line assessed as inhibition of [3H]GABA uptake measured after 35 mins by liquid scintillation method; type: cell-based; summary of the method: as §1
T2 sequence (P31650 whole entry): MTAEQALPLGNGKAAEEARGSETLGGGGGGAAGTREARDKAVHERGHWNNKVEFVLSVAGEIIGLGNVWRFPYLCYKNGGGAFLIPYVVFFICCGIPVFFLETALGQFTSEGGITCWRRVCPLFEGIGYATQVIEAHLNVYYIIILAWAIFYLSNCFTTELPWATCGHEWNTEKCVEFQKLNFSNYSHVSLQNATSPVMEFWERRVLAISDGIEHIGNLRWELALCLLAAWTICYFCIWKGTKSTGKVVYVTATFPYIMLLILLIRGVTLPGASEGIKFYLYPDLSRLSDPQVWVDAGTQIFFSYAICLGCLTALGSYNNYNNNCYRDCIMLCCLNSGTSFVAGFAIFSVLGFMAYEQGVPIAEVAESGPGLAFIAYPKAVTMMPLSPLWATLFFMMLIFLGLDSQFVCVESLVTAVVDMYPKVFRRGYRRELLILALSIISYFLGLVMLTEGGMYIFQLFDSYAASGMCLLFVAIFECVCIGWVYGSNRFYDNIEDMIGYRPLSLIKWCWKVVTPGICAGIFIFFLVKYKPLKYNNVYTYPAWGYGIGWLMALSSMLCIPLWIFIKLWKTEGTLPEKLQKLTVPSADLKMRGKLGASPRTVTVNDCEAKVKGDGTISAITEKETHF

[3] = molecular target: T1, Sodium- and chloride-dependent GABA transporter 1; test: Displacement of unlabelled NO711 from mouse GAT1 expressed in HEK293 cells measured after 40 mins of incubation by LC-ESI-MS-MS method
[4] = molecular target: Sodium- and chloride-dependent GABA transporter 1 (Mus musculus) (UniProt P31648); test: Displacement of [3H]NO711 from mouse GAT1 expressed in HEK293 cells at 100 uM measured after 40 mins of incubation by LC-ESI-MS-MS method; type: cell-based; details: in the assay text read “NO711” for “[3H]NO711”
Summary of the method: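 Competitive MS Binding Assay for mGAT1 using NO-711 as a nonlabeled marker, quantified by LC–ESI–MS–MS. Compounds were screened at 100 µM. […] Otherwise, the percentage of remaining binding at 100 µM is given.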

[5] = test system: BGT1 (Mus musculus, Slc6a12); test: Inhibition of mouse GAT2 expressed in HEK293 cell line assessed as residual [3H]GABA uptake at 100 uM measured after 35 mins by liquid scintillation method
[6] = molecular target: Sodium- and chloride-dependent GABA transporter 1 (Mus musculus) (UniProt P31648); test: Inhibition of mouse GAT1 expressed in HEK293 cell line assessed as inhibition of [3H]GABA uptake at 100 uM measured after 35 mins by liquid scintillation method; values are per cent of control
[7] = Lipophilicity, logP of the compound by UPLC-MS method; type: physicochemical; details: octanol/water; read-out: logP
Summary of the method: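 LogP measured by UPLC on a BEH C18 column (2.1 × 100 mm, 1.7 µm, with C18 pre-column) coupled to an ESI tandem quadrupole MS. The method was calibrated with reference compounds of established logP values.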

[8] = molecular target: GABA transporter 3 (Mus musculus, Slc6a13); test: Inhibition of mouse GAT3 expressed in HEK293 cell line assessed as inhibition of [3H]GABA uptake measured after 35 mins by liquid scintillation method
[9] = molecular target: Betaine/GABA transporter BGT1 (Mus musculus, Slc6a12); test: Inhibition of mouse GAT2 expressed in HEK293 cell line assessed as inhibition of [3H]GABA uptake measured after 35 mins by liquid scintillation method
[10] = test system: Mus musculus; test: Antiallodynic activity in STZ-induced diabetic neuropathy pain Albino Swiss mouse model assessed as reduced tactile allodynia at 5 mg/kg, ip administered after 3 weeks of STZ stimulation and measured after 1 hr by von Frey test; type: functional, organism-based
Summary of the method: (§2)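 STZ given i.p. to induce type I diabetes in mice. About 3 weeks (21 days) later, test doses of 5, 10 and 30 mg/kg were given i.p. Von Frey tactile allodynia was read 1 h after dosing as the mean force needed to elicit paw withdrawal (n=10). Results are mean ± SEM, analysed by one-way ANOVA with Tukey's test against pre-drug force and normoglycemic controls.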

[11] = test system: Mus musculus; test: Antiallodynic activity in STZ-induced diabetic neuropathy pain Albino Swiss mouse model assessed as reduced tactile allodynia at 10 mg/kg, ip administered after 3 weeks of STZ stimulation and measured after 1 hr by von Frey test; type: functional, organism-based; summary of the method: as §2
[12] = test system: Mus musculus; test: Antiallodynic activity in STZ-induced diabetic neuropathy pain Albino Swiss mouse model assessed as reduced tactile allodynia at 30 mg/kg, ip administered after 3 weeks of STZ stimulation and measured after 1 hr by von Frey test; type: functional, organism-based; summary of the method: as §2
[13] = test system: Mus musculus; test: Antihyperalgesic activity in STZ-induced diabetic neuropathy pain Albino Swiss mouse model assessed as reduced heat nociceptive threshold at 10 mg/kg, ip administered after 3 weeks of STZ stimulation and measured after 1 hr by hot plate method; type: functional, organism-based
Summary of the method: (§3)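 Heat hyperalgesia in STZ-diabetic neuropathic mice (3 weeks after i.p. STZ) was measured on a hot plate 1 h after i.p. dosing. The readout was latency to pain reaction, comparing pre-drug and post-drug values (n=9-10). Results are mean ± SEM, analysed by one-way ANOVA with Tukey's post hoc test against normoglycemic controls.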

[14] = test system: Mus musculus; test: Antihyperalgesic activity in STZ-induced diabetic neuropathy pain Albino Swiss mouse model assessed as reduced heat nociceptive threshold at 30 mg/kg, ip administered after 3 weeks of STZ stimulation and measured after 1 hr by hot plate method; type: functional, organism-based; summary of the method: as §3
[15] = test system: Mus musculus; test: Antiallodynic activity in oxaliplatin-induced […] neuropathy pain Albino Swiss mouse model assessed as reduced acute-phase tactile allodynia at 30 mg/kg, ip administered after 3 hrs of oxaliplatin stimulation and measured after 1 hr by von Frey test; type: functional, organism-based
Summary of the method: (§4)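 Oxaliplatin-induced peripheral neuropathy in mice was tested in the acute and late phases. Compounds were given i.p. and tactile allodynia was read 1 h later by von Frey as the mean force to elicit paw withdrawal (n=7-10). Results are mean ± SEM, analysed by one-way ANOVA with Tukey's test against pre-drug force and non-neuropathic controls.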

[16] = test system: Mus musculus; test: Antiallodynic activity in oxaliplatin-induced […] neuropathy pain Albino Swiss mouse model assessed as reduced late-phase tactile allodynia at 30 mg/kg, ip administered after 7 days of oxaliplatin stimulation by van Frey test; type: functional, organism-based; summary of the method: as §4
[17] = test system: Mus musculus; test: Antihyperalgesic activity in oxaliplatin-induced […] acute neuropathy pain Albino Swiss mouse model assessed as reduction in cold allodynia at 30 mg/kg, ip administered after 3 hrs of oxaliplatin stimulation by cold plate method; type: functional, organism-based
Summary of the method: (§5)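 For cold allodynia, oxaliplatin-treated mice were placed on a cold plate in the acute and late phases of neuropathy after i.p. dosing. The readout was mean latency to pain reaction (n=7-10). Results are mean ± SEM, analysed by one-way ANOVA with Tukey's post hoc test against non-neuropathic controls.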

[18] = test system: Mus musculus; test: Antihyperalgesic activity in oxaliplatin-induced […] late neuropathy pain Albino Swiss mouse model assessed as reduction in cold allodynia at 30 mg/kg, ip administered after 7 days of oxaliplatin stimulation by cold plate method; type: functional, organism-based; summary of the method: as §5
[19] = test system: Mus musculus; test: Antihyperalgesic activity in oxaliplatin-induced […] acute neuropathy pain Albino Swiss mouse model assessed as reduction in cold allodynia at 10 mg/kg, ip administered after 3 hrs of oxaliplatin stimulation by cold plate method; type: functional, organism-based; summary of the method: as §5
[20] = test system: Mus musculus; test: Antihyperalgesic activity in oxaliplatin-induced […] late neuropathy pain Albino Swiss mouse model assessed as reduction in cold allodynia at 10 mg/kg, ip administered after 7 days of oxaliplatin stimulation by cold plate method; type: functional, organism-based; summary of the method: as §5
[21] = test system: Mus musculus; test: Antiallodynic activity in oxaliplatin-induced peripheral neuropathy pain Albino Swiss mouse model assessed as reduced late-phase tactile allodynia at 30 mg/kg, ip administered after […] of oxaliplatin stimulation and measured after 1 hr by van Frey test
[22] = test system: Mus musculus; test: Antiallodynic activity in oxaliplatin-induced peripheral neuropathy pain Albino Swiss mouse model assessed as reduced acute-phase tactile allodynia at 10 mg/kg, ip administered after 3 hrs of oxaliplatin stimulation and measured after 1 hr by von Frey test
[23] = molecular target: T1, Sodium- and chloride-dependent GABA transporter 1; test: Inhibition of mouse GTA 1 receptor
[24] = molecular target: T3, GABA transporter 3 (Mus musculus, UniProt P31649); test: Inhibition of mouse GTA 3 receptor
T3 sequence (P31649 whole entry): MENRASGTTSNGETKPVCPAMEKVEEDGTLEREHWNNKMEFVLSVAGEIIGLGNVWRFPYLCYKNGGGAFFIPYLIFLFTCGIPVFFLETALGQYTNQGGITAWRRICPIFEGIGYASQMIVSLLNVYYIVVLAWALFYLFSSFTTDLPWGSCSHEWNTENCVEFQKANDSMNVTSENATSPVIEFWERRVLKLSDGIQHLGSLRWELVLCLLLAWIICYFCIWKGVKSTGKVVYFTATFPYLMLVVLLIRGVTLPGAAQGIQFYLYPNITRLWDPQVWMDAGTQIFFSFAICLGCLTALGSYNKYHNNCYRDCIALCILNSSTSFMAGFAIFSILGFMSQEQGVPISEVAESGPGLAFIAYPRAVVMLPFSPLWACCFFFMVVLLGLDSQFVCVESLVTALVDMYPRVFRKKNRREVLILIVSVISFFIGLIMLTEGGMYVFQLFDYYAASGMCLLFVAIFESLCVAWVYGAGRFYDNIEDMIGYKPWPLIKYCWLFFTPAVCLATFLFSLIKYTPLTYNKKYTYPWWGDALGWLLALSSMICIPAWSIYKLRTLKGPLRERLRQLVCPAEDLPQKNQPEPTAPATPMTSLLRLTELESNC

[25] = molecular target: T2, GABA transporter 4; test: Inhibition of mouse GTA4 receptor

Structure (SMILES): Cc1ccc(CNC(=O)C(CO)N(C)CCC=C(c2sccc2C)c2sccc2C)cc1 (configuration not stated)
IC50 [1]: 20 µM
IC50 [2]: 9.55 µM
Ki [3]: 38.9 µM

Structure (SMILES): Cc1ccsc1C(=CCCN(C)C(CCO)C(=O)N1CCOCC1)c1sccc1C (configuration not stated)
logP [7]: 4.75
IC50 [2]: 33.1 µM
residual activity [4]: 84%
residual activity [5]: 76%
residual activity [6]: 57%

Structure (SMILES): COc1ccc(C(OCCN2CCC[C@H](C(=O)O)C2)(c2ccc(OC)cc2)c2ccc(OC)cc2C)cc1
pIC50 [8]: 4.85
pIC50 [9]: 4.12

Structure (SMILES): Cc1ccsc1C(=CCCN(C)C(CO)C(=O)NCc1ccc(F)cc1)c1sccc1C (configuration not stated)
IC50 [1]: 15.1 µM
logP [7]: 6.45
IC50 [2]: 17 µM
Ki [3]: 51.3 µM

Structure (SMILES): Cc1ccsc1C(=CCCN(C)C(CO)C(=O)NCc1ccc(Cl)cc1)c1sccc1C (configuration not stated)
IC50 [1]: 20.4 µM
Activity [10]: inactive
Activity [11]: inactive
Activity [12]: Active
Activity [13]: inactive
Activity [14]: inactive
Activity [15]: Active
Activity [16]: Active
Activity [17]: inactive
Activity [18]: inactive
logP [7]: 6.47
IC50 [2]: 9.55 µM
residual activity [4]: 66%

Structure (SMILES): Cc1ccsc1C(=CCCN(C)[C@@H]1CCc2onc(O)c2C1)c1sccc1C
IC50 [23]: 7.08 µM
IC50 [24]: > 302 µM
IC50 [25]: > 302 µM

Further lines, with some results ahead:

IC50 [2]: 77.6 µM
residual activity [4]: 96%
residual activity [5]: 65%
residual activity [6]: 61%
Structure (SMILES): Cc1ccsc1C(=CCCN(C)C(CO)C(=O)NCc1ccccc1Cl)c1sccc1C (configuration not stated)

IC50 [1]: 13.8 µM
logP [7]: 6.23
IC50 [2]: 5.75 µM
residual activity [4]: 77%
Structure (SMILES): Cc1ccsc1C(=CCCN(C)C(CCO)C(=O)NCc1ccccc1Cl)c1sccc1C (configuration not stated)
Activity [10]: inactive
Activity [11]: Active
Activity [12]: Active
Activity [13]: inactive
Activity [14]: inactive
Activity [15]: Active
Activity [16]: Active
Activity [19]: inactive
Activity [17]: inactive
Activity [20]: inactive
Activity [18]: inactive
Activity [21]: Active
Activity [22]: Active

Ki [3]: 38 µM
Structure (SMILES): Cc1ccsc1C(=CCCN(C)[C@@H](CCO)C(=O)NCc1ccccc1Cl)c1sccc1C

Source: ChEMBL document CHEMBL4765247, “Novel mouse GABA uptake inhibitors with enhanced inhibitory activity toward mGAT3/4 and their effect on pain threshold in mice” (Eur J Med Chem, 2020)
